Assay results taken from ChEMBL document CHEMBL1955778, “Design and synthesis of novel 7-aminoquinazoline derivatives: antitumor and anticonvulsant activities” (Bioorg Med Chem Lett, 2012).

Columns and labels:
[1] = system: Mus musculus; assay: Anticonvulsant activity in mouse assessed as protection against pentylenetetrazol-induced seizure at 1 mmol/kg, ip administered 30 min prior to pentylenetetrazol-challenge measured after 60 mins relative to control; type: functional
[2] = system: Mus musculus; assay: Anticonvulsant activity in mouse assessed as protection against maximal electroshock-induced seizure at 1 mmol/kg, ip administered 30 min prior to maximal electroshock-challenge measured after 60 mins relative to control; type: functional
[3] = system: Mus musculus; assay: Anticonvulsant activity in mouse assessed as protection against strychnine-induced seizure at 1 mmol/kg, ip administered 30 min prior to strychnine-challenge measured after 60 mins relative to control; type: functional
[4] = system: Mus musculus; assay: Anticonvulsant activity in ip dosed mouse assessed as protection against pentylenetetrazol-induced seizure administered 30 min prior to pentylenetetrazol-challenge measured after 60 mins; type: functional
Method in brief: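 Mice received several doses for quantification. ED50 taken as the dose protecting 50% of mice against pentylenetetrazol-induced seizures.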

[5] = Therapeutic index, ratio of LD50 for mouse to ED50 for pentylenetetrazol-induced seizure in mouse; type: organism-based; details: in vivo, read-out: Ratio LD50/ED50
Method in brief: (§1)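 In mice, LD50 is the dose causing 50% mortality. ED50 is the dose protecting 50% of mice against pentylenetetrazole-induced seizures. Therapeutic index = LD50/ED50.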

[6] = system: Mus musculus; assay: Anticonvulsant activity in mouse assessed as protection against picrotoxin-induced seizure at 1 mmol/kg, ip administered 30 min prior to picrotoxin-challenge measured after 60 mins relative to control; type: functional
[7] = species: Mus musculus; assay: Protective index, ratio of TD50 for mouse to ED50 for pentylenetetrazol-induced seizure in mouse; type: functional
Method in brief: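 Mice. Index is TD50/ED50. TD50 is the dose causing minimal neurological toxicity in 50% of mice in the Chimney test. ED50 is the dose protecting 50% of mice against pentylenetetrazole-induced seizures. Both are estimated from testing at several doses.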

[8] = Neurotoxicity in ip dosed mouse assessed as impaired motor coordination administered 30 mins prior to test by chimney test; type: toxicity, organism-based; details: in vivo
Method in brief: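 Mice, Chimney test. TD50 is the dose that produces minimal neurological toxicity (impaired motor coordination) in 50% of animals, estimated from testing at several doses.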

[9] = Toxicity in ip dose mouse assessed as mortality; type: organism-based; details: in vivo; method in brief: as §1
[10] = system: ACHN; assay: Growth inhibition of human ACHN cells at 10 uM relative to control; type: functional; details: read-out: GI
Method in brief: (§2)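 Each cell line in a 60-line human tumour panel exposed to one 10 μM concentration. Growth inhibition percentage computed as 100 minus the percentage activity relative to control.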

[11] = system: UACC-62; assay: Growth inhibition of human UACC62 cells at 10 uM relative to control; type: functional; details: read-out: GI
Method in brief: (§3)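 Single-dose screen across the 60-cell-line human tumor panel at 10 μM. Growth inhibition is reported as a percentage, taken as 100 minus the % growth relative to untreated control.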

[12] = system: SR; assay: Growth inhibition of human SR cells at 10 uM relative to control; type: functional; details: read-out: GI; method in brief: as §3
[13] = system: KM12; assay: Growth inhibition of human KM12 cells at 10 uM relative to control; type: functional; details: read-out: GI; method in brief: as §2
[14] = system: HCT-15; assay: Growth inhibition of human HCT15 cells at 10 uM relative to control; type: functional; details: read-out: GI; method in brief: as §2
[15] = system: HT-29; assay: Growth inhibition of human HT-29 cells at 10 uM relative to control; type: functional; details: read-out: GI; method in brief: as §2
[16] = system: LOX IMVI; assay: Growth inhibition of human LOXIMVI cells at 10 uM relative to control; type: functional; details: read-out: GI; method in brief: as §2
[17] = system: MOLT-4; assay: Growth inhibition of human MOLT4 cells at 10 uM relative to control; type: functional; details: read-out: GI; method in brief: as §2
[18] = system: SF-295; assay: Growth inhibition of human SF295 cells at 10 uM relative to control; type: functional; details: read-out: GI; method in brief: as §2
[19] = system: MDA-MB-468; assay: Growth inhibition of human MDA-MB-468 cells at 10 uM relative to control; type: functional; details: read-out: GI; method in brief: as §2
[20] = system: MDA-MB-231; assay: Growth inhibition of human MDA-MB-231 cells at 10 uM relative to control; type: functional; details: read-out: GI; method in brief: as §2
[21] = system: SNB-75; assay: Growth inhibition of human SNB75 cells at 10 uM relative to control; type: functional; details: read-out: GI; method in brief: as §3
[22] = system: UO-31; assay: Growth inhibition of human UO31 cells at 10 uM relative to control; type: functional; details: read-out: GI; method in brief: as §3
[23] = system: UACC-257; assay: Growth inhibition of human UACC257 cells at 10 uM relative to control; type: functional; details: read-out: GI; method in brief: as §3
[24] = system: U-251; assay: Growth inhibition of human U251 cells at 10 uM relative to control; type: functional; details: read-out: GI; method in brief: as §3
[25] = system: NCI-H522; assay: Growth inhibition of human NCI-H522 cells at 10 uM relative to control; type: functional; details: read-out: GI; method in brief: as §2
[26] = system: RPMI-8226; assay: Growth inhibition of human RPMI8226 cells at 10 uM relative to control; type: functional; details: read-out: GI; method in brief: as §2
[27] = system: HL-60(TB); assay: Growth inhibition of human HL-60(TB) cells at 10 uM relative to control; type: functional; details: read-out: GI
Method in brief: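 Single-dose screen at 10 μM across the 60-cell-line tumour panel. Percent growth inhibition = 100 minus percent growth activity relative to untreated control.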

[28] = system: A549; assay: Growth inhibition of human A549 cells at 10 uM relative to control; type: functional; details: read-out: GI; method in brief: as §2
[29] = system: CCRF-CEM; assay: Growth inhibition of human CCRF-CEM cells at 10 uM relative to control; type: functional; details: read-out: GI; method in brief: as §2
[30] = system: MCF7; assay: Growth inhibition of human MCF7 cells at 10 uM relative to control; type: functional; details: read-out: GI; method in brief: as §2
[31] = system: K562; assay: Growth inhibition of human K562 cells at 10 uM relative to control; type: functional; details: read-out: GI; method in brief: as §2
[32] = system: PC-3; assay: Growth inhibition of human PC3 cells at 10 uM relative to control; type: functional; details: read-out: GI; method in brief: as §2
[33] = system: SK-MEL-28; assay: Growth inhibition of human SK-MEL-28 cells at 10 uM relative to control; type: functional; details: read-out: GI; method in brief: as §2
[34] = system: MDA-MB-435; assay: Growth inhibition of human MDA-MB-435 cells at 10 uM relative to control; type: functional; details: read-out: GI; method in brief: as §2
[35] = system: SK-OV-3; assay: Growth inhibition of human SKOV3 cells at 10 uM relative to control; type: functional; details: read-out: GI; method in brief: as §2
[36] = system: EKVX; assay: Growth inhibition of human EKVX cells at 10 uM relative to control; type: functional; details: read-out: GI; method in brief: as §2
[37] = system: A498; assay: Growth inhibition of human A498 cells at 10 uM relative to control; type: functional; details: read-out: GI; method in brief: as §2
[38] = system: T47D; assay: Growth inhibition of human T47D cells at 10 uM relative to control; type: functional; details: read-out: GI; method in brief: as §3
[39] = system: BT-549; assay: Growth inhibition of human BT549 cells at 10 uM relative to control; type: functional; details: read-out: GI; method in brief: as §2

SMILES	Activity [1]	Activity [2]	Activity [3]	ED50 [4]	selectivity ratio [5]	Activity [6]	Ratio TD50/ED50 [7]	TD50 at 0.5 h [8]	LD50 [9]	inhibition of growth at 10 µM [11]	inhibition of growth at 10 µM [12]	inhibition of growth at 10 µM [15]	inhibition of growth at 10 µM [16]	inhibition of growth at 10 µM [17]	inhibition of growth at 10 µM [18]	inhibition of growth at 10 µM [24]	inhibition of growth at 10 µM [26]	inhibition of growth at 10 µM [27]	inhibition of growth at 10 µM [29]	inhibition of growth at 10 µM [31]	also measured
Cc1ccccc1-n1c(C)nc2cc(-n3c(C)nc4ccc(Cl)cc4c3=O)ccc2c1=O	33%	50%	0%																		
Cc1ccccc1-n1c(C)nc2cc(/N=C/c3ccc(Cl)cc3)ccc2c1=O	100%	100%	0%	350 µmol/kg	4.6	50%	2.54	890 µmol/kg	1810 µmol/kg												
Cc1ccccc1-n1c(C)nc2cc(N3C(=O)C=CC3=O)ccc2c1=O	0%	33%	0%																		
Cc1ccccc1-n1c(C)nc2cc(/N=C/c3ccccc3)ccc2c1=O	0%	50%	0%																		
Cc1ccccc1-n1c(C)nc2cc(N3C(=O)CSC3c3ccc(F)cc3)ccc2c1=O (centres undefined)	100%	100%	0%	400 µmol/kg	2.55	75%	1.4	560 µmol/kg	1020 µmol/kg	14%	4%	3%	5%	28.9%	7%	11%	10%	7%	13.2%	10%	inhibition of growth at 10 µM [10]: 3%; inhibition of growth at 10 µM [13]: 4%; inhibition of growth at 10 µM [14]: 5%; inhibition of growth at 10 µM [19]: 2.5%; inhibition of growth at 10 µM [20]: 8%; inhibition of growth at 10 µM [21]: 8.5%; inhibition of growth at 10 µM [22]: 11.7%; inhibition of growth at 10 µM [23]: 9%; inhibition of growth at 10 µM [25]: 18%; inhibition of growth at 10 µM [28]: 2%; inhibition of growth at 10 µM [30]: 9%; inhibition of growth at 10 µM [32]: 12.2%; inhibition of growth at 10 µM [33]: 11%; inhibition of growth at 10 µM [34]: 9.7%; inhibition of growth at 10 µM [35]: 3%
Cc1ccccc1-n1c(C)nc2cc(NC(=O)c3cccs3)ccc2c1=O										8%	21%	11%	4.2%	25.6%	6%	12%	8%	19.2%	12.2%	12.8%	inhibition of growth at 10 µM [36]: 11%; inhibition of growth at 10 µM [37]: 9%; inhibition of growth at 10 µM [38]: 7.8%; inhibition of growth at 10 µM [34]: 6%; inhibition of growth at 10 µM [39]: 8%
